IC50 and Ki data for 18 compounds are collected here from ChEMBL document CHEMBL1131316, “Potent antagonists of somatostatin: synthesis and biology” (J Med Chem, 1998).

One assay addresses Somatostatin receptor. The experiment in a line: Compound was tested for in vitro SRIF inhibition of GH release in rats. Format: functional. The gist of the method: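 Adult male rat anterior pituitary cells, dispersed with trypsin/DNase, cultured 4-5 days. Then 3 h at 37 °C in medium 199 with 1% BSA, GHRH(1-29)NH2 1 nM and SRIF 1 nM, with analogue at six doses (up to 10 µM, some to 100 µM), triplicate wells. GH in medium measured by double-antibody RIA. Antagonist IC50 taken from n separate dose-response curves.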

In assay [1] the target is Somatostatin receptor type 1 (Homo sapiens, UniProt P30872). The experiment in a line: Binding affinity towards cloned human somatostatin 1 (hsst) receptor. The gist of the method:
(§1)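 Membranes from CHO-K1 cells stably transfected with the human receptor subtype (calcium phosphate transfection, G418 selection), homogenised and washed in Tris-HCl. Separated by filtration on PEI-soaked GF/C filters; nonspecific binding with 1.0 µM SRIF.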

The target of assay [2] is Somatostatin receptor type 4 (Homo sapiens, UniProt P31391). Put plainly: Binding affinity towards cloned human somatostatin 4 (hsst) receptor.
Assay [3] deals with Somatostatin receptor type 2 (Homo sapiens, UniProt P30874). Put plainly: Binding affinity towards cloned human somatostatin 2 (hsst) receptor. The gist of the method: as §1
Assay [4] has as its target Somatostatin receptor type 3 (Homo sapiens, UniProt P32745). The experiment in a line: Binding affinity towards cloned human somatostatin 3 (hsst) receptor. In short, it runs like this:
as §1

Assay [5] has as its target Somatostatin receptor type 5 (Homo sapiens, UniProt P35346). Put plainly: Binding affinity towards cloned human somatostatin 5 (hsst) receptor. In short, it runs like this:
as §1

Positions of bridges follow the written chain, without caps; N, C: chain ends. Non-standard residues stand in square brackets, D forms with d. Residues, ends and D or L forms follow the SMILES beside them. dBip = N[C@H](Cc1ccc(-c2ccccc2)cc1)C(=O)O; dPhe(4-Cl) = N[C@H](Cc1ccc(Cl)cc1)C(=O)O; 2Nal = N[C@@H](Cc1ccc2ccccc2c1)C(=O)O; d2Nal = N[C@H](Cc1ccc2ccccc2c1)C(=O)O; 3Pal = N[C@@H](Cc1cccnc1)C(=O)O

Sequence of Somatostatin receptor type 5 (P35346 whole entry): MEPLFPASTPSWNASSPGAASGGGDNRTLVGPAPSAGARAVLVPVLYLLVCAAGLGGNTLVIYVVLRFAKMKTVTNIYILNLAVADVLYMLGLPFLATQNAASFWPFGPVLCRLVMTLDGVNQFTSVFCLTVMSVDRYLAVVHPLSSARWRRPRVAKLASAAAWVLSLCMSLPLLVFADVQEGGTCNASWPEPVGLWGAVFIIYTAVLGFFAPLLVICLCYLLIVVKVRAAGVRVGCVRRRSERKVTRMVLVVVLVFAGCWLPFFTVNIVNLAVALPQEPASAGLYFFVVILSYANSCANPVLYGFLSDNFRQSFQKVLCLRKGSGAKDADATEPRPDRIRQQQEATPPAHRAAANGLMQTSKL
Sequence of Somatostatin receptor type 4 (P31391 whole entry): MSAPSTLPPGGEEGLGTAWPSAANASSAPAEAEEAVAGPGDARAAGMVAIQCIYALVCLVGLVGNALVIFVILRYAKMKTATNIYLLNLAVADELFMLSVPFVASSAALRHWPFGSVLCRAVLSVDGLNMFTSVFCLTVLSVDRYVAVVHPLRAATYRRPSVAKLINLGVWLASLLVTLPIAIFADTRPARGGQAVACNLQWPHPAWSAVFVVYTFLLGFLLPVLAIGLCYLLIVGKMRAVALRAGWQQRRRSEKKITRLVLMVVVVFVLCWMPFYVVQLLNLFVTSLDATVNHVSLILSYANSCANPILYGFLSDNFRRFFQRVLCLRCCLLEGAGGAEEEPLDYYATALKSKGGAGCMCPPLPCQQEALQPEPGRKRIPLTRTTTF
Sequence of Somatostatin receptor type 1 (P30872 whole entry): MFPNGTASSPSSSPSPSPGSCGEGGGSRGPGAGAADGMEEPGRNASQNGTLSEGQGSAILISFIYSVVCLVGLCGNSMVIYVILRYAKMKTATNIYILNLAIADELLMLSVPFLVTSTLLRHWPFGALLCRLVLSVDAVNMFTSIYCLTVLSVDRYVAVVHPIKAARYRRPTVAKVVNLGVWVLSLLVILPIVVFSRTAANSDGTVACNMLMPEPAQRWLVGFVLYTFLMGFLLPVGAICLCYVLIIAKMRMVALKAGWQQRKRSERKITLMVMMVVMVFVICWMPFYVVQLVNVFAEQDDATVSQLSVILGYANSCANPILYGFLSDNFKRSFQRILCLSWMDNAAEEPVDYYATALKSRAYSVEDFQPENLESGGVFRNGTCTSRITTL
Sequence of Somatostatin receptor type 2 (P30874 whole entry): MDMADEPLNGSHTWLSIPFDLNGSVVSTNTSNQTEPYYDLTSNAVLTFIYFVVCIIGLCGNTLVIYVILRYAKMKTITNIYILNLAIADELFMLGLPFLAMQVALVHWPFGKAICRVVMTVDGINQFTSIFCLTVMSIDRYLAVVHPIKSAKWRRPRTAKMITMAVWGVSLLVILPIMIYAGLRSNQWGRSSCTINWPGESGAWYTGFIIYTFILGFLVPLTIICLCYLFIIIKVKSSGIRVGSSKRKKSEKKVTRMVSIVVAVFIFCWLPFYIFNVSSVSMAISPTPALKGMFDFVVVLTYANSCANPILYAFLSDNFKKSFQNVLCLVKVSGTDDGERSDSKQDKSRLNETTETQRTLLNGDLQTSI
Sequence of Somatostatin receptor type 3 (P32745 whole entry): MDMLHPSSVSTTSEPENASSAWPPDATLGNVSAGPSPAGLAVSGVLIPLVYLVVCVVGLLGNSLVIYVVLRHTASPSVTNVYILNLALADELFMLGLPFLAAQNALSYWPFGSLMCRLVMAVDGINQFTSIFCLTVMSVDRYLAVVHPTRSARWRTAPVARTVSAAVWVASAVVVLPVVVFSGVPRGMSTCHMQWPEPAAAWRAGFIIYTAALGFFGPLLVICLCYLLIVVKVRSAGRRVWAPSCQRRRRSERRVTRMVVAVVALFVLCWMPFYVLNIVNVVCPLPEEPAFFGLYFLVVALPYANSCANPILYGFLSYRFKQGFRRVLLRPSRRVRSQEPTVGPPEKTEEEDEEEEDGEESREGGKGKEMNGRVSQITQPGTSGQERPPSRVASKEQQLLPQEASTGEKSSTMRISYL

At Somatostatin receptor, `CC(C)[C@@H]1NC(=O)[C@H](CCCCN)NC(=O)[C@@H](Cc2c[nH]c3ccccc23)NC(=O)[C@H](Cc2ccc(O)cc2)NC(=O)[C@@H](NC(=O)[C@@H](N)Cc2ccc3ccccc3c2)CSSC[C@H](C(=O)N[C@@H](Cc2ccc3ccccc3c2)C(N)=O)NC1=O` had an IC50 of 35.3 nM.
Take `C[C@@H](O)[C@@H]1NC(=O)[C@H](CCCCN)NC(=O)[C@@H](Cc2c[nH]c3ccccc23)NC(=O)[C@H](Cc2ccc(O)cc2)NC(=O)[C@H](NC(=O)[C@H](N)Cc2ccc3ccccc3c2)CSSC[C@@H](C(=O)N[C@@H](Cc2ccc3ccccc3c2)C(N)=O)NC1=O`: the values for the IC50 (in assay [1]; in assay [2]; on Somatostatin receptor) were 1040 nM, 605 nM and 180000 nM, respectively. The same compound displayed a Ki in assay [3] of 202 nM.
Regarding `C[C@@H](O)[C@H](NC(=O)[C@@H]1CSSC[C@@H](NC(=O)[C@@H](N)Cc2ccccc2)C(=O)N[C@@H](Cc2cccnc2)C(=O)N[C@H](Cc2c[nH]c3ccccc23)C(=O)N[C@@H](CCCCN)C(=O)N[C@@H]([C@@H](C)O)C(=O)N1)C(N)=O`, the IC50 in assay [4] worked out at 934 nM; in assay [1], 1000 nM; in assay [2] it was 1000 nM; at Somatostatin receptor it was 905 nM. Further, the inhibition constant (Ki) in assay [5] is 2360 nM; in assay [3], 291 nM.
In the case of `C[C@@H](O)[C@H](NC(=O)[C@@H]1CSSC[C@@H](NC(=O)[C@@H](N)Cc2ccc(O)cc2)C(=O)N[C@@H](Cc2cccnc2)C(=O)N[C@H](Cc2c[nH]c3ccccc23)C(=O)N[C@@H](CCCCN)C(=O)N[C@@H]([C@@H](C)O)C(=O)N1)C(N)=O`, the IC50 worked out at 1380 nM in assay [4], 1000 nM in assay [1], 1000 nM in assay [2] and 98650 nM against Somatostatin receptor. In assay [3], this compound showed a Ki of 1000 nM.
On to `CC(C)[C@@H]1NC(=O)[C@H](CCCCN)NC(=O)[C@@H](Cc2c[nH]c3ccccc23)NC(=O)[C@H](Cc2cccnc2)NC(=O)[C@H](NC(=O)[C@@H](N)Cc2ccc3ccccc3c2)CSSC[C@@H](C(=O)N[C@@H](Cc2cccc(-c3ccccc3)c2)C(N)=O)NC1=O`, for which the IC50 against Somatostatin receptor worked out at 56 nM.
`CC(C)[C@@H]1NC(=O)[C@H](CCCCN)NC(=O)[C@@H](Cc2c[nH]c3ccccc23)NC(=O)[C@H](Cc2ccc(O)cc2)NC(=O)[C@H](NC(=O)[C@@H](N)Cc2ccc3ccccc3c2)CSSC[C@@H](C(=O)NC(C)(C)C)NC1=O` registered an IC50 on Somatostatin receptor of 108600 nM.
For the compound `CC(C)[C@@H]1NC(=O)[C@H](CCCCN)NC(=O)[C@@H](Cc2c[nH]c3ccccc23)NC(=O)[C@H](Cc2ccc(O)cc2)NC(=O)[C@H](NC(=O)[C@@H](N)Cc2ccc(O)cc2)CSSC[C@@H](C(=O)N[C@H](Cc2ccc3ccccc3c2)C(N)=O)NC1=O`, the IC50 against Somatostatin receptor worked out at 64.8 nM.
Regarding `CC(C)[C@@H]1NC(=O)[C@H](CCCCN)NC(=O)[C@@H](Cc2c[nH]c3ccccc23)NC(=O)[C@H](Cc2ccc(O)cc2)NC(=O)[C@H](NC(=O)[C@@H](N)Cc2ccc3ccccc3c2)CSSC[C@@H](C(=O)N[C@H](Cc2ccc3ccccc3c2)C(N)=O)NC1=O`, the IC50 in assay [4] was 2280 nM; in assay [1], 1000 nM; in assay [2], 1000 nM; on Somatostatin receptor it was 280 nM. Besides, the Ki in assay [5] is 1250 nM; in assay [3], 46.1 nM.
Compound `CC(C)[C@@H]1NC(=O)[C@H](CCCCN)NC(=O)[C@@H](Cc2c[nH]c3ccccc23)NC(=O)[C@H](Cc2ccc(O)cc2)NC(=O)[C@H](NC(=O)[C@H](N)Cc2ccc3ccccc3c2)CSSC[C@H](C(=O)N[C@H](Cc2ccc3ccccc3c2)C(N)=O)NC1=O` had an IC50 at Somatostatin receptor of 375 nM.
Take `CC(=O)N[C@@H](Cc1ccc2ccccc2c1)C(=O)N[C@@H]1CSSC[C@@H](C(=O)N[C@@H](Cc2ccc3ccccc3c2)C(N)=O)NC(=O)[C@H](C(C)C)NC(=O)[C@H](CCCCN)NC(=O)[C@@H](Cc2c[nH]c3ccccc23)NC(=O)[C@H](Cc2ccc(O)cc2)NC1=O` (Ac-[2Nal][dC]Y[dW]KVC[2Nal]-NH2; disulfide 2-7): the IC50 in assay [4] came to 144 nM; in assay [1] it was 1020 nM; in assay [2] it was 1000 nM; against Somatostatin receptor it was 56.7 nM. The Ki in assay [5] was 130 nM; in assay [3], 48.2 nM.
With `CC(C)[C@@H]1NC(=O)[C@H](CCCCN)NC(=O)[C@@H](Cc2c[nH]c3ccccc23)NC(=O)[C@H](Cc2cccnc2)NC(=O)[C@H](NC(=O)[C@@H](N)Cc2ccccc2)CSSC[C@@H](C(=O)N[C@@H](Cc2ccc3ccccc3c2)C(N)=O)NC1=O` (H-F[dC][3Pal][dW]KVC[2Nal]-NH2; disulfide 2-7), the IC50 was 373 nM in assay [4], 535 nM in assay [1], 1000 nM in assay [2] and 58 nM against Somatostatin receptor. Also, the Ki in assay [5] amounted to 769 nM; in assay [3] it was 123 nM.
`CC(C)[C@@H]1NC(=O)[C@H](CCCCN)NC(=O)[C@@H](Cc2c[nH]c3ccccc23)NC(=O)[C@H](Cc2c[nH]cn2)NC(=O)[C@H](NC(=O)[C@@H](N)Cc2ccc3ccccc3c2)CSSC[C@@H](C(=O)N[C@@H](Cc2ccc3ccccc3c2)C(N)=O)NC1=O` (H-[2Nal][dC]H[dW]KVC[2Nal]-NH2; disulfide 2-7): the IC50 in assay [4] was 68 nM; in assay [1] it was 1000 nM; in assay [2] it was 943 nM; against Somatostatin receptor, 53 nM. Also, the inhibitory constant (Ki) in assay [5] is 501 nM; in assay [3] it was 82.5 nM.
Consider `CC(C)[C@@H]1NC(=O)[C@H](CCCCN)NC(=O)[C@@H](Cc2c[nH]c3ccccc23)NC(=O)[C@H](Cc2ccc(O)cc2)NC(=O)[C@H](NC(=O)[C@@H](N)Cc2ccc3ccccc3c2)CSSC[C@@H](C(=O)N[C@@H](Cc2ccc(O)cc2)C(N)=O)NC1=O` (H-[2Nal][dC]Y[dW]KVCY-NH2; disulfide 2-7), for which the IC50 at Somatostatin receptor is 50 nM.
Take `CC(C)[C@@H]1NC(=O)[C@H](CCCCN)NC(=O)[C@@H](Cc2c[nH]c3ccccc23)NC(=O)[C@H](Cc2cccnc2)NC(=O)[C@H](NC(=O)[C@@H](N)Cc2ccc3ccccc3c2)CSSC[C@@H](C(=O)N[C@@H](Cc2ccc3ccccc3c2)C(N)=O)NC1=O` (H-[2Nal][dC][3Pal][dW]KVC[2Nal]-NH2; disulfide 2-7): the half-inhibitory concentration (IC50) in assay [4] stood at 171 nM; in assay [1], 506 nM; in assay [2], 1000 nM; against Somatostatin receptor, 15.1 nM. Also, the Ki in assay [5] was determined as 524 nM; in assay [3] it was 75.9 nM.
Take `CC(C)[C@H](NC(=O)[C@H](CCCCN)NC(=O)[C@@H](Cc1c[nH]c2ccccc12)NC(=O)[C@H](Cc1ccc(O)cc1)NC(=O)[C@@H](Cc1ccc(Cl)cc1)NC(=O)[C@@H](N)Cc1ccc2ccccc2c1)C(=O)N[C@@H](Cc1ccccc1)C(=O)N[C@H](C(N)=O)[C@@H](C)O` (H-[2Nal][dPhe(4-Cl)]Y[dW]KVFT-NH2): the IC50 worked out at 1130 nM in assay [4], 1000 nM in assay [1], 2840 nM in assay [2] and 3030 nM against Somatostatin receptor. In addition, the figures for the inhibitory constant (Ki) in assay [5] and in assay [3] were 1840 nM and 706 nM, respectively.
`CC(C)[C@H](NC(=O)[C@H](CCCCN)NC(=O)[C@@H](Cc1c[nH]c2ccccc12)NC(=O)[C@H](Cc1ccc(O)cc1)NC(=O)[C@@H](Cc1ccc(Cl)cc1)NC(=O)[C@H](N)Cc1ccc2ccccc2c1)C(=O)N[C@@H](Cc1ccccc1)C(=O)N[C@H](C(N)=O)[C@@H](C)O` (H-[d2Nal][dPhe(4-Cl)]Y[dW]KVFT-NH2): the IC50 is 89.9 nM in assay [4], 1000 nM in assay [1], 1000 nM in assay [2] and 3960 nM against Somatostatin receptor. In addition, the inhibition constant Ki in assay [5] stood at 21.6 nM; in assay [3], 144 nM.
For `CC(C)[C@@H]1NC(=O)[C@H](CCCCN)NC(=O)[C@@H](Cc2c[nH]c3ccccc23)NC(=O)[C@H](Cc2ccc(O)cc2)NC(=O)[C@H](NC(=O)[C@H](N)Cc2ccc(-c3ccccc3)cc2)CSSC[C@@H](C(=O)N[C@@H](Cc2ccc3ccccc3c2)C(N)=O)NC1=O` (H-[dBip][dC]Y[dW]KVC[2Nal]-NH2; disulfide 2-7), the IC50 in assay [4] is 466 nM; in assay [1], 1440 nM; in assay [2] it was 1000 nM; against Somatostatin receptor it was 810 nM. For the same compound, the inhibition constant (Ki) in assay [5] amounted to 243 nM; in assay [3], 793 nM.
`CC(C)[C@@H]1NC(=O)[C@H](CCCCN)NC(=O)[C@@H](Cc2c[nH]c3ccccc23)NC(=O)[C@H](Cc2ccc(O)cc2)NC(=O)[C@@H](NC(=O)[C@H](N)Cc2ccc3ccccc3c2)CSSC[C@H](C(=O)N[C@@H](Cc2ccc3ccccc3c2)C(N)=O)NC1=O` (stereo in doubt; 23): the IC50 was 292 nM in assay [4], 494 nM in assay [1], 312 nM in assay [2] and 1360 nM against Somatostatin receptor. Further, the Ki in assay [5] worked out at 744 nM; in assay [3], 68.5 nM.

A word on the IC50: it is the concentration that gives 50% inhibition. In general, Ki refers to a dissociation constant, usually derived from enzyme kinetics or from competition with a known ligand. A high value points to lower affinity.
